Laboratory results from ChEMBL document CHEMBL2384939, “Synthesis of pyrazolo[1,5-a]pyrimidine linked aminobenzothiazole conjugates as potential anticancer agents” (Bioorg Med Chem Lett, 2013).
The source made the active and inactive calls. No cut-off for these calls is given here.

How the values were obtained:
HeLa = experiment: Cytotoxicity against human HeLa cells after 48 hrs by MTT assay; type: functional, cell-based
Procedure, shortened: (§1)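 MTT assay: […] were plated in DMEM with 10% FBS and incubated for 24 h at 37 °C under CO2. Compounds diluted in culture medium were added alongside a vehicle control for 48 h. MTT (10 µl of a 5 mg/ml stock) was added for a further 4 h. The supernatant was then removed, the formazan dissolved in DMSO, and absorbance read at 540 nm. IC50 was derived.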

MCF7 = experiment: Cytotoxicity against human MCF7 cells after 48 hrs by MTT assay; type: functional, cell-based; conditions: MCF7, 48 h; procedure, shortened: as §1
DU-145 = experiment: Cytotoxicity against human DU145 cells after 48 hrs by MTT assay; type: functional, cell-based; conditions: DU-145, 48 h; procedure, shortened: as §1
ACHN = experiment: Cytotoxicity against human ACHN cells after 48 hrs by MTT assay; type: functional, cell-based; procedure, shortened: as §1
A549 [1] = experiment: Cytotoxicity against human A549 cells after 48 hrs by MTT assay; type: functional, cell-based; conditions: A549, 48 h; procedure, shortened: as §1
A549 [2] = experiment: Induction of apoptosis in human A549 cells assessed as DNA fragmentation at 2 uM after 48 hrs by agarose gel electrophoresis; type: functional, cell-based
Procedure, shortened: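 A549 cells (1×10^6) seeded in six-well plates for 24 h, then exposed to 2 µM compound or roscovitine for 48 h and pelleted. Lysate treated with SDS and RNase-A (2 h, 56 °C), then proteinase K (2 h, 37 °C). DNA precipitated with ammonium acetate/cold ethanol, dissolved in TE, and laddering resolved on 2% agarose gel against a 50 bp marker.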

A549 [3] = experiment: Induction of apoptosis in human A549 cells assessed as activation of caspase-3 at 2 uM after 48 hrs by ELISA relative to control; type: functional
Procedure, shortened: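 A549 lung cancer cells exposed to 1 and 2 µM compound for 48 h, with roscovitine as positive control. Pellets lysed for 15 min, and supernatant caspase-3 activity read by a commercial colorimetric kit relative to untreated control. Values are mean ± SD of two experiments run in triplicate.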

A549 [4] = experiment: Cell cycle arrest at human A549 cells assessed as accumulation at G2/M phase at 2 uM after 48 hrs by propidium iodide-staining-based FACS flow cytometric analysis (reference value: 13.17%); type: functional
A549 [5] = experiment: Cell cycle arrest at human A549 cells assessed as accumulation at S phase at 2 uM after 48 hrs by propidium iodide-staining-based FACS flow cytometric analysis (reference value: 4.48%); type: functional
A549 [6] = experiment: Cell cycle arrest at human A549 cells assessed as accumulation at sub G1 phase at 2 uM after 48 hrs by propidium iodide-staining-based FACS flow cytometric analysis (reference value: 1.02%); type: functional
A549 [7] = experiment: Cell cycle arrest at human A549 cells assessed as accumulation at G0/G1 phase at 2 uM after 48 hrs by propidium iodide-staining-based FACS flow cytometric analysis (reference value: 81.33%); type: functional

Structure (SMILES)	IC50 (HeLa) [µM]	IC50 (MCF7) [µM]	IC50 (DU-145) [µM]	IC50 (ACHN) [µM]	IC50 (A549 [1]) [µM]	Activity (A549 [2])	fold change (FC) (A549 [3])	Activity (A549 [4]) [%]	Activity (A549 [5]) [%]	Activity (A549 [6]) [%]	Activity (A549 [7]) [%]
COc1cc(-c2cc(C(=O)Nc3nc4ccc(F)cc4s3)nc3cc(-c4ccccc4)nn23)cc(OC)c1OC	25.1	27.5	25.7	32.4	22.4	–	–	–	–	–	–
COc1cc(-c2cc(C(=O)Nc3nc4cc(C)c(C)cc4s3)nc3cc(-c4ccccc4)nn23)cc(OC)c1OC	8.91	2.29	3.71	3.8	2.34	–	–	–	–	–	–
COc1ccc2nc(NC(=O)c3cc(-c4ccc(OC)c(OC)c4)n4nc(-c5ccccc5)cc4n3)sc2c1	11	18.7	14	13.3	15.8	–	–	–	–	–	–
COc1ccc(-c2cc(C(=O)Nc3nc4ccccc4s3)nc3cc(-c4ccccc4)nn23)cc1OC	8.91	14.7	19.1	7.94	5.49	–	–	–	–	–	–
COc1ccc2nc(NC(=O)c3cc(-c4ccc(F)cc4)n4nc(-c5ccccc5)cc4n3)sc2c1	17.3	24.5	15.4	26.3	24	–	–	–	–	–	–
COc1ccc(-c2cc(C(=O)Nc3nc4ccc(Cl)cc4s3)nc3cc(-c4ccccc4)nn23)cc1OC	9.12	6.91	9.33	7.76	6.16	–	–	–	–	–	–
Cc1cc2nc(NC(=O)c3cc(-c4ccc(F)cc4)n4nc(-c5ccccc5)cc4n3)sc2cc1C	18.2	17	12.9	33	12.6	–	–	–	–	–	–
COc1ccc(-c2cc(C(=O)Nc3nc4ccccc4s3)nc3cc(-c4ccccc4)nn23)cc1	4.67	2.23	2.95	1.69	1.54	–	–	–	–	–	–
COc1ccc(-c2cc(C(=O)Nc3nc4cc(C)c(C)cc4s3)nc3cc(-c4ccccc4)nn23)cc1OC	6.76	2.51	6.91	8.7	2.95	–	–	–	–	–	–
O=C(Nc1nc2ccc(F)cc2s1)c1cc(-c2ccc(F)cc2)n2nc(-c3ccccc3)cc2n1	29.5	22.9	22.9	35.5	14.8	–	–	–	–	–	–
CC[C@H](CO)Nc1nc(NCc2ccccc2)c2ncn(C(C)C)c2n1 [SELICICLIB]	1.81	3.98	1.9	2.88	2.18	Active	4	40.69	5.26	7.3	46.75
COc1ccc(-c2cc(C(=O)Nc3nc4ccc(Cl)cc4s3)nc3cc(-c4ccccc4)nn23)cc1	5.88	4.89	5.88	7.24	3.09	–	–	–	–	–	–
COc1ccc(-c2cc(C(=O)Nc3nc4cc(C)c(C)cc4s3)nc3cc(-c4ccccc4)nn23)cc1	14.1	19.7	12.3	22.4	13.2	–	–	–	–	–	–
COc1ccc(-c2cc(C(=O)Nc3nc4ccc(F)cc4s3)nc3cc(-c4ccccc4)nn23)cc1	41.7	35.5	31.4	39.3	11.7	–	–	–	–	–	–
COc1ccc(-c2cc(C(=O)Nc3nc4ccc(F)cc4s3)nc3cc(-c4ccccc4)nn23)cc1OC	8.31	22.4	18.6	8.12	6.91	–	–	–	–	–	–
O=C(Nc1nc2ccc(Cl)cc2s1)c1cc(-c2ccc(F)cc2)n2nc(-c3ccccc3)cc2n1	9.77	19.8	17.6	13.8	6.6	–	–	–	–	–	–
COc1cc(-c2cc(C(=O)Nc3nc4ccc(Cl)cc4s3)nc3cc(-c4ccccc4)nn23)cc(OC)c1OC	22.4	30.2	38.9	41.7	18.2	–	–	–	–	–	–
COc1ccc(-c2cc(C(=O)Nc3nc4ccc(OC)cc4s3)nc3cc(-c4ccccc4)nn23)cc1	24.5	19.1	7.58	38.3	17.4	–	–	–	–	–	–
COc1ccc2nc(NC(=O)c3cc(-c4cc(OC)c(OC)c(OC)c4)n4nc(-c5ccccc5)cc4n3)sc2c1	8.7	2.95	3.98	5.24	2.81	–	–	–	–	–	–
